Assay results published in article PMC7187372 (Journal of Clinical Pharmacology, 2019).

Assays:
[1] = higher; cited from earlier work
[2] = cited from earlier work
[3] = system: Hedgehog pathway marker glioma‐associated oncogene homolog 1 (GLI1); conditions: plasma exposures at doses ≥100 mg QD; cited from earlier work
[4] = cited from earlier work; remark: listed apart in the source
[5] = Simulation of steady-state exposure; set-up: species or system human
[6] = cited from earlier work; remark: listed apart in the source
Ketoconazole = assay type: in vivo, human; conditions: glasdegib 200-mg single dose, ketoconazole 400 mg daily, healthy subjects
[7] = Population pharmacokinetic analysis; assay type: in vivo, human
How it was run: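 Single-dose intensive plasma sampling to 120 h (B1371001) or 24 h (B1371002), sparse in B1371003; multiple-dose intensive in all. HPLC–MS/MS assay, LLOQ 0.200 ng/mL. SAEM/IMP estimation; proportional residual error on log concentrations; missing covariates imputed as population median.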

[8] = cited from earlier work; remark: listed apart in the source
[9] = cited from earlier work; remark: listed apart in the source
[10] = healthy subjects; cited from earlier work
[11] = Healthy volunteer population PK model; assay type: in vivo, human
How it was run: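 Model built from noncancer subjects in studies B1371010 and B1371014 (n = 49; 1937 plasma concentrations). Structure: 2-compartment, first-order absorption and elimination, allometric body-weight scaling. Estimation by FOCEI. Food entered empirically as a linear covariate on ka. Residual error was proportional across all subjects. Intersubject variability is reported as CV (%).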

[12] = glasdegib 200-mg single dose, ketoconazole 400 mg daily, healthy subjects
[13] = bootstrap median, 1000 resampled data sets
[14] = healthy volunteer model vs final model, higher
[15] = healthy volunteer model, n = 49, FOCEI

Cc1c(C(=O)Nc2ccc(N3C[C@@H](C)O[C@@H](C)C3)nc2)cccc1-c1ccc(OC(F)(F)F)cc1 [sonidegib, Sonidegib]
Clearance in healthy subjects relative to patients with cancer [1]: 3 fold

CN1CC[C@@H](NC(=O)Nc2ccc(C#N)cc2)C[C@@H]1c1nc2ccccc2[nH]1 [glasdegib, Glasdegib]
Radiolabeled dose recovered in feces (mean) ([2]; 100 mg dose): 41.7% | Radiolabeled dose recovered in urine (mean) ([2]; 100 mg dose): 48.9% | Renal contribution to elimination [2]: around 17% | Unchanged glasdegib recovered in feces ([2]; of the 100 mg dose): 19.5% | Unchanged glasdegib recovered in urine ([2]; of the 100 mg dose): 17.2% | Downregulation of GLI1 [3]: robust and consistent | Plasma exposures with a strong CYP3A inhibitor [4]: increased | Increase in AUC extrapolated to infinity with ketoconazole vs glasdegib alone [4, 12]: 140% | Increase in maximum plasma concentration with ketoconazole vs glasdegib alone [4, 12]: 40% | Exposure increase from CL/F reduction ([5]; 10th percentile baseline body weight vs 70 kg): ~1.1 fold | Simulated fold change in steady-state maximum concentration and area under the curve ([5]; 90th percentile baseline body weight): ~0.75 | Exposure increase from CL/F reduction ([5]; 90th percentile baseline bone marrow blasts): ~1.1 fold | Increase in area under the curve ([5]; strong CYP3A inhibitors): ~1.4 fold | Absolute oral bioavailability [6]: 77.12% | Decrease in CL/F with ketoconazole (Ketoconazole): 58% | Residual error, proportional error, Hematologic ([7]; bootstrap median): 65.7% | Residual error, proportional error, Solid tumors ([7]; bootstrap median): 59.3% | CL/F [7, 13]: 6.23 L/h | Q/F [7, 13]: 1.58 L/h | Vc/F [7, 13]: 3.52 L | Vp/F [7, 13]: 296.04 L | ka [7, 13]: 0.06 hour^–1 | θBPBL [7, 13]: –0.004 | θCYPmod [7, 13]: –0.18 | θCYPstrong [7, 13]: –0.31 | θWNCL [7, 13]: 0.41 | θsolid on Q/F [7, 13]: –0.69 | θsolid on Vp/F [7, 13]: –0.81 | Effect of age, sex, race and hepatic function on glasdegib PK parameters ([7]; covariate analysis): not found to be significant covariates | Residual error, proportional error, Hematologic ([7]; final model estimate): 65.8% | Residual error, proportional error, Solid tumors ([7]; final model estimate): 59.5% | Change in CL/F per 1% change in baseline percentage bone marrow blasts ([7]; from population median 38.2%, CL/F decreases as blasts increase): 0.4% | Dose proportionality of plasma exposure ([8]; 5-600 mg QD, single and multiple daily dosing): dose‐proportional increase in plasma exposure | Maximum tolerated dose (MTD) ([8]; oral, patients): 400 mg QD | Plasma exposures with a strong CYP3A4 inducer [9]: decreased | Effect of high-fat meal or proton pump inhibitors on PK [10]: not affected in a clinically relevant manner | Intersubject variability CL/F ([11]; healthy volunteer model): 19.6% (5.8%) | Intersubject variability Vc/F ([11]; healthy volunteer model): 11.0% (52.0%) | Intersubject variability ka ([11]; healthy volunteer model): 53.4% (10.6%) | CL/F in healthy subjects relative to patients with cancer [11, 14]: > 1.6 fold | ka in healthy subjects relative to patients with cancer [11, 14]: over 13 fold | Residual error, proportional error ([11]; healthy volunteer model, all subjects): 58.6% | CL/F [11, 15]: 10.1 (4.1%) L/h | Q/F [11, 15]: 1.92 (11.4%) L/h | Vc/F [11, 15]: 112 (4.1%) L | Vp/F [11, 15]: 53.5 (6.9%) L | ka [11, 15]: 0.79 (8.9%) hour^–1 | Intersubject variability Q/F ([11]; healthy volunteer model, FIXED): 3.2% FIXED | Intersubject variability Vp/F ([11]; healthy volunteer model, FIXED): 3.2% FIXED
